# Results of several laboratories.
# Target: D(2) dopamine receptor (DRD2, Homo sapiens, UniProt P14416)
Structure (SMILES),assay,measurement,value
CCN(CC)c1ccc(C2Nc3ccc(C(=O)c4ccccc4)cc3NC3=C2C(=O)CC(C)(C)C3)cc1 (centres unmarked),"cell-free assay, radioligand",Ki,> 10000 nM
COc1ccc(CCC2=NCCN2CCc2ccccc2)cc1,"ligand displacement, radioligand",Ki,> 10000 nM
FC(F)(F)c1nc2cc(OCCCCN3CCN(c4cccc(Cl)c4Cl)CC3)ccc2s1,"cAMP, agonist, luciferase",EC50,140 nM
COc1ccc2c(c1)C(=O)N(CCCN1CCN(c3ccccc3OC)CC1)C2,"ligand displacement, radioligand",Ki,1500 nM
Oc1cccc(CCC2=NCCN2CCc2ccccc2)c1,"ligand displacement, radioligand",Ki,> 10000 nM
CC(C)c1nc2cc(OCCCCN3CCN(c4cccc5c4OCCN5)CC3)ccc2s1,"β-arrestin recruitment, agonist",EC50,16 nM
CNC(=O)[C@@]12C[C@@H]1[C@@H](n1cnc3c(NC)nc(C#Cc4cccs4)nc31)[C@H](O)[C@@H]2O,"cell-free assay, radioligand",Ki,> 10000 nM
CCO[C@H]1CCN(Cc2c(OC)cc(C)c3[nH]ccc23)[C@H](c2ccc(C(=O)O)cc2)C1,cell-free assay,Kd,> 30000 nM
O=C1c2ccccc2CCN1CCCCN1CCN(c2ccccn2)CC1,"ligand displacement, radioligand",Ki,805 nM
CCCCN1CCC(COC(=O)c2ccc(N)c(OCF)c2)CC1,"cell-free assay, radioligand",Ki,> 10000 nM
Oc1cccc(CCC2=NCCN2Cc2ccccc2)c1,"ligand displacement, radioligand",Ki,> 10000 nM
CCc1nc2cc(OCCCCN3CCN(c4cccc(Cl)c4Cl)CC3)ccc2s1,"cAMP, agonist, luciferase",EC50,98 nM
CCOCc1nc(O)c(-c2nnc(Cc3ccc(Cl)cn3)o2)c(O)c1-c1c(OC)cccc1OC,"ligand displacement, radioligand",IC50,> 30000 nM
O=C1c2ccccc2CCN1CCCCN1CCN(c2cccc(Cl)c2Cl)CC1,"ligand displacement, radioligand",Ki,14 nM
